Reference: ChEMBL document CHEMBL2016518, “Structure-activity relationships of cyanoquinolines with corrector-potentiator activity in ΔF508 cystic fibrosis transmembrane conductance regulator protein” (J Med Chem, 2012)
Active and inactive are the calls of the source. The rule behind the calls is not given here.

How the values were obtained:
Type in all cases: cell-based
[1] = Potentiation of genistein-induced human CFTR delta F508 mutant gating activity expressed in forskolin-stimulated FRT cells assessed as increase in iodine influx measured as decrease in YFP fluorescence after 24 hrs at 27 degC
In short: (§1)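 Potentiator plate-reader assay. FRT cells coexpressing human ΔF508-CFTR and YFP-H148Q/I152L, grown 18−24 h at 37 °C, then rescued 18−24 h at 27 °C. Cells are washed, then given 10 min of forskolin 20 μM plus compound in PBS (eight concentrations, 0−50 μM final). I⁻ influx comes from the YFP quench after iodide addition (2 s baseline, 12 s), by exponential regression. Controls are DMSO and genistein. EC50/Vmax come from four-parameter logistic fits; triplicate.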

[2] = system: FRT; test: Potentiation of genistein-induced human CFTR delta F508 mutant gating activity expressed in forskolin-stimulated FRT cells assessed as increase in iodine influx measured as decrease in YFP fluorescence after 24 hrs at 27 degC relative to control; in short: as §1
[3] = target: Cystic fibrosis transmembrane conductance regulator (Homo sapiens, UniProt P13569, F508DEL); test: (§2) Activity at human CFTR delta F508 mutant expressed in forskolin-stimulated FRT cells assessed as increase in iodine influx measured as decrease in YFP fluorescence after 18 to 24 hrs at 37 degC in presence of genistein
In short: (§3)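 Corrector plate-reader assay. FRT cells stably coexpressing human ΔF508-CFTR and YFP-H148Q/I152L, grown 24 h at 37 °C, then exposed to compound for 16−20 h (up to 25 μM, eight concentrations). Cells are washed, then given forskolin 20 μM plus genistein 50 μM in PBS for 20 min. I⁻ influx comes from the YFP quench recorded 2 s baseline plus 12 s after iodide addition, fitted by exponential regression. Controls are DMSO vehicle and a reference corrector. EC50/Vmax come from four-parameter logistic fits; triplicate.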

[4] = target: Cystic fibrosis transmembrane conductance regulator (Homo sapiens, UniProt P13569); test: as §2; settings: frt; in short: as §3
[5] = system: FRT; test: Potentiation of genistein-induced human CFTR delta F508 mutant gating activity expressed in forskolin-stimulated basolateral membrane permeabilized FRT cells assessed as increase in apical chloride current at 3 to 100 uM after 24 hrs at 27 degC by short-circuit assay
In short: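 Short-circuit current. ΔF508-CFTR FRT cells are cultured 7−9 days on permeable inserts and temperature-rescued 18−24 h at 27 °C. Apical Cl⁻ current is recorded in basolateral-permeabilized monolayers under an apical-to-basolateral Cl⁻ gradient. Forskolin 20 μM is added, then test compound, with CFTRinh-172 10 μM at the end.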

[6] = system: Cystic fibrosis transmembrane conductance regulator (Homo sapiens), P13569 [F508del]; test: Activity at human CFTR delta F508 mutant expressed in forskolin-stimulated basolateral membrane permeabilized FRT cells assessed as increase in apical chloride current at 10 uM after 18 to 24 hrs at 37 degC by short-circuit assay in presence of genistein
In short: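 Short-circuit current. ΔF508-CFTR FRT cells are cultured 7−9 days on permeable inserts, then given compound for 18−24 h at 37 °C. Apical Cl⁻ current is recorded after basolateral permeabilization under an apical-to-basolateral Cl⁻ gradient. Forskolin 20 μM and genistein 50 μM are added, followed by CFTRinh-172 10 μM.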

[7] = Homo sapiens, FRT, 24 h, read-out: EC50

Chain of Cystic fibrosis transmembrane conductance regulator (Homo sapiens, UniProt P13569) (P13569 as listed by the source): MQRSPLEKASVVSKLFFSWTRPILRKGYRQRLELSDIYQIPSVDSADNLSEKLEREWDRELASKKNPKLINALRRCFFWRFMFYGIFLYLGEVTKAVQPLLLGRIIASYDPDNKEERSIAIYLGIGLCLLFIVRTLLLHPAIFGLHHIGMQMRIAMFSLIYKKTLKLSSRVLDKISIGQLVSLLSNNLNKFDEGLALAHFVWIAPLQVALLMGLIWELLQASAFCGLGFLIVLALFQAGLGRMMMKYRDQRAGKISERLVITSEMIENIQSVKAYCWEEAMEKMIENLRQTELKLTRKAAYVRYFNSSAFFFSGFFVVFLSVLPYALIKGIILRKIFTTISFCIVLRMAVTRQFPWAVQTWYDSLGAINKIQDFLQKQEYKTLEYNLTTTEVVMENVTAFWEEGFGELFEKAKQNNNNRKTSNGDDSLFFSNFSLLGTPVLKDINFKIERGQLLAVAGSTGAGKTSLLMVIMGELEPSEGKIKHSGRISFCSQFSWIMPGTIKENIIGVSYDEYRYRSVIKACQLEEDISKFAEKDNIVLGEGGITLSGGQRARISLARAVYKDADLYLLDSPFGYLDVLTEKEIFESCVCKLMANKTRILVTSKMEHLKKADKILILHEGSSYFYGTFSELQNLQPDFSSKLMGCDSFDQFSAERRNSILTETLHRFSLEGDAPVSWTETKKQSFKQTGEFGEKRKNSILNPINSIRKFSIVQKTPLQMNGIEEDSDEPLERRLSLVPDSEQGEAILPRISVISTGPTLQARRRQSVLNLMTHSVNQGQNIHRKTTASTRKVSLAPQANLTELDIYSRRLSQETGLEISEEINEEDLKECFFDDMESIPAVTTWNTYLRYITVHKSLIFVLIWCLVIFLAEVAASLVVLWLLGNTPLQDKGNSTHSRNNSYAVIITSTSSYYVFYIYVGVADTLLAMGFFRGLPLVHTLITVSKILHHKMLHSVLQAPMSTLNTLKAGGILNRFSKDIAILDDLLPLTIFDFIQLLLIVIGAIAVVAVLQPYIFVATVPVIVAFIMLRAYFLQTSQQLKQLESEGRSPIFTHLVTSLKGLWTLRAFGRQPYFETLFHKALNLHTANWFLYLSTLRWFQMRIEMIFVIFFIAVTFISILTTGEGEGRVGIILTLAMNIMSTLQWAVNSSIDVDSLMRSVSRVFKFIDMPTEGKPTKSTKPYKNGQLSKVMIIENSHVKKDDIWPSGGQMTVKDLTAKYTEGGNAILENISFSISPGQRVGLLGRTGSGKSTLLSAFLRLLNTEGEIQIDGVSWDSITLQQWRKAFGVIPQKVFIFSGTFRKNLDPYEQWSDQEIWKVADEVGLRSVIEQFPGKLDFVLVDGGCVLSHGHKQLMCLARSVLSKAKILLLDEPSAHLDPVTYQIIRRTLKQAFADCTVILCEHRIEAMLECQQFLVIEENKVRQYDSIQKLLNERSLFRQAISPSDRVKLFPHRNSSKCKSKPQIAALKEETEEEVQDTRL
Chain of Cystic fibrosis transmembrane conductance regulator (Homo sapiens, UniProt P13569, F508DEL) (P13569 as listed by the source): as above
Chain of Cystic fibrosis transmembrane conductance regulator (Homo sapiens), P13569 [F508del] (P13569 as listed by the source): as above

| EC50 [1, 7] | EC50 [3] | EC50 [4] | EC50 ([1]; frt) | Activity [6] | SMILES | Vmax [2] | Activity [5] |
| --- | --- | --- | --- | --- | --- | --- | --- |
| 10 µM | 7.3 µM | – | – | – | Cc1cc(C)c2cc(C#N)c(NCCNC(=O)c3ccncc3)nc2c1 | 220 µM/s | – |
| 4.6 µM | 4.6 µM | – | – | – | COc1cccc(C(=O)NCCCNc2nc3cc(C)cc(C)c3cc2C#N)c1 | 147 µM/s | – |
| 1.2 µM | – | Not Active | – | – | Cc1cc(C)c2cc(C#N)c(NCCNC(=O)c3ccccn3)nc2c1 | 80 µM/s | – |
| 1.2 µM | – | Not Active | – | – | COc1cccc(C(=O)N2CCN(c3nc4cc(C)cc(C)c4cc3C#N)CC2)c1 | 200 µM/s | – |
| 48 µM | 1.5 µM | – | – | – | COc1ccc(C(=O)NCCNc2nc3cc(C)cc(C)c3cc2C#N)cc1OC | 216 µM/s | – |
| 16 µM | 3 µM | – | – | – | Cc1cc(C)c2cc(C#N)c(NCCCNC(=O)c3cccnc3)nc2c1 | 115 µM/s | – |
| – | – | Not Active | Not Active | – | Cc1cc(C)c2cc(C#N)c(N3CCN(C(=O)c4ccncc4)CC3)nc2c1 | – | – |
| – | 6.7 µM | – | Not Active | – | Cc1cc(C)c2cc(C#N)c(NCCNC(=O)c3cnccn3)nc2c1 | – | – |
| 2.3 µM | 11 µM | – | – | – | COc1ccccc1C(=O)NCCNc1nc2cc(C)cc(C)c2cc1C#N | 154 µM/s | – |
| 6.1 µM | – | Not Active | – | – | Cc1cc(C)c2cc(C#N)c(NCCCNC(=O)c3ccccn3)nc2c1 | 233 µM/s | – |
| 5.9 µM | 2.2 µM | – | – | Active | COc1cccc(C(=O)NCCNc2nc3cc(C)cc(C)c3cc2C#N)c1 | 216 µM/s | Active |
| 7.4 µM | – | Not Active | – | – | Cc1cc(C)c2cc(C#N)c(N3CCN(C(=O)c4ccccn4)CC3)nc2c1 | 102 µM/s | – |
| 13.2 µM | 2.7 µM | – | – | – | Cc1cc(C)c2cc(C#N)c(NCCNC(=O)c3cccnc3)nc2c1 | 242 µM/s | – |
| 10 µM | – | Not Active | – | – | Cc1cc(C)c2cc(C#N)c(NCCNC(=O)c3ccccc3)nc2c1 | 210 µM/s | – |
| 1.3 µM | – | Not Active | – | – | COc1ccc(C(=O)N2CCN(c3nc4cc(C)cc(C)c4cc3C#N)CC2)cc1 | 281 µM/s | – |
| 4.1 µM | 3 µM | – | – | Active | COc1ccc(C(=O)NCCNc2nc3cc(C)cc(C)c3cc2C#N)cc1 | 181 µM/s | Active |
| 55 µM | 4.2 µM | – | – | – | COc1ccc(C(=O)NCCNc2nc3cc(C)cc(C)c3cc2C#N)c(OC)c1 | 426 µM/s | – |
| 13.2 µM | 8.2 µM | – | – | – | Cc1cc(C)c2cc(C#N)c(NCCCNC(=O)c3ccncc3)nc2c1 | 53 µM/s | – |
| 5 µM | 4.3 µM | – | – | – | COc1ccc(C(=O)NCCCNc2nc3cc(C)cc(C)c3cc2C#N)cc1 | 231 µM/s | – |
| 1 µM | – | Not Active | – | – | COc1ccccc1C(=O)N1CCN(c2nc3cc(C)cc(C)c3cc2C#N)CC1 | 129 µM/s | – |
| 27.6 µM | – | Not Active | – | – | COc1ccccc1C(=O)NCCCNc1nc2cc(C)cc(C)c2cc1C#N | 254 µM/s | – |
| 3.4 µM | 2.7 µM | – | – | – | COc1ccc(C(=O)NCCNc2nc3cc(C)cc(C)c3cc2C#N)nc1 | 70 µM/s | – |
| 11.5 µM | 3.7 µM | – | – | – | COc1cccc(OC)c1C(=O)NCCNc1nc2cc(C)cc(C)c2cc1C#N | 119 µM/s | – |
| – | – | Not Active | Not Active | – | Cc1cc(C)c2cc(C#N)c(N3CCN(C(=O)c4cccnc4)CC3)nc2c1 | – | – |
